Experimental data reported in ChEMBL document CHEMBL1212914, “A novel water-soluble gossypol derivative increases chemotherapeutic sensitivity and promotes growth inhibition in colon cancer” (J Med Chem, 2010).
Several values for one entry are separate records, joined by “and”; a condition that tells them apart may be missing. Identical values can stand only once. Activity calls are given as the source filed them. No cut-off for these calls is given here.

How the values were obtained:
CT26 [1] = test: Induction of apoptosis in mouse CT26 cells assessed as reduction of Bcl-xL protein level at 5 to 10 uM after 24 hrs by immunoblotting; assay type: functional, cell-based
In short: (§1)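 CT26 cells were exposed to 5 or 10 μM for the indicated times, with DMSO as control. Lysates were run on 10% SDS-PAGE and transferred to nitrocellulose. Blots were probed overnight at 4 °C for Bcl-2 and Bcl-xL, with β-actin as loading control, and detected by HRP chemiluminescence. Experiments were repeated three times.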

CT26 [2] = test: Induction of apoptosis in mouse CT26 cells assessed as reduction of Bcl-2 mRNA level at 10 uM after 24 hrs by RT-PCR analysis; assay type: functional, cell-based
CT26 [3] = test: Induction of apoptosis in mouse CT26 cells assessed as reduction of Bcl-xL mRNA level at 10 uM after 24 hrs by RT-PCR analysis; assay type: functional, cell-based
CT26 [4] = test: Induction of apoptosis in mouse CT26 cells assessed as inhibition of Bcl-2-Bax interaction at 20 uM after 24 hrs by immunoprecipitation analysis; assay type: functional, cell-based
In short: (§2)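 CT26 cells were treated for 24 h, with DMSO as control, then lysed in Triton X-100 buffer for 30 min at 4 °C. Lysates were immunoprecipitated overnight at 4 °C with anti-Bcl-2 or anti-Bcl-xL antibody plus protein A-agarose. Eluates were western-blotted for Bax (Bcl-2 pulldown) or Bim (Bcl-xL pulldown).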

CT26 [5] = test: Induction of apoptosis in mouse CT26 cells assessed as inhibition of Bcl-xL-Bim interaction at 20 uM after 24 hrs by immunoprecipitation analysis; assay type: functional, cell-based; in short: as §2
CT26 [6] = test: Antitumor activity against mouse CT26 cells xenografted in BALB/c mouse assessed as decrease of tumor volume at 10 umol/kg, po for 12 consecutive days; assay type: functional, organism-based
In short: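 Male BALB/c mice (6-8 weeks) received 5 × 10^5 CT26 cells subcutaneously in the right flank. At 60 mm3, tumor-bearing mice were randomized (n = 4 per group) and dosed by gavage at 10 μmol/kg daily for 12 days in 10% ethanol, with vehicle as control. Tumors were measured every 2 days by caliper; volume = length × width × width × π/6.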

Mus musculus [7] = test: Toxicity in BALB/c mouse assessed as weight loss at 120 umol/kg, po administered daily once for 12 days; assay type: organism-based; details: in vivo, 288 h
In short: (§3)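 Male BALB/c mice aged 6-8 weeks, n = 6 per group, received 120 μmol/kg by gavage once daily for 12 days in 10% ethanol, with 10% ethanol alone as the control. Survival was followed over time, and mice were weighed at day 12 and then sacrificed. Small intestine was paraffin-embedded, cut into 5 μm sections, H&E-stained and examined by light microscopy. Student's t test was used.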

Mus musculus [8] = test: Toxicity in BALB/c mouse assessed as induction of small intestine damage at 120 umol/kg, po administered daily once for 12 days; assay type: organism-based; details: in vivo, 288 h; in short: as §3
A549 = test: Cytotoxicity against human A549 cells after 72 hrs by MTT assay; assay type: functional, cell-based; details: A549, 72 h
In short: (§4)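 Compounds dissolved in DMSO; cells seeded at 5 × 10^3 per well and treated after adherence with a range of concentrations for 72 h, with DMSO as negative control. MTT was added for 4 h at 37 °C in the dark, formazan dissolved in DMSO, and absorbance read. IC50 (μM) was calculated as the mean of three independent experiments.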

MDA-MB-435 = test: Cytotoxicity against human MDA-MB-435 cells after 72 hrs by MTT assay; assay type: functional, cell-based; in short: as §4
MCF7 = test: Cytotoxicity against human MCF7 cells after 72 hrs by MTT assay; assay type: functional, cell-based; in short: as §4
SW-620 = test: Cytotoxicity against human SW620 cells after 72 hrs by MTT assay; assay type: functional, cell-based; in short: as §4
HCT-116 = test: Cytotoxicity against human HCT116 cells after 72 hrs by MTT assay; assay type: functional, cell-based; in short: as §4
B16-F10 = test: Cytotoxicity against mouse B16F10 cells after 72 hrs by MTT assay; assay type: functional, cell-based; in short: as §4
PC-3 = test: Cytotoxicity against human PC3 cells after 72 hrs by MTT assay; assay type: functional, cell-based; in short: as §4
4T1 = test: Cytotoxicity against mouse 4T1 cells after 72 hrs by MTT assay; assay type: functional, cell-based; in short: as §4
CT26 [9] = test: Cytotoxicity against mouse CT26 cells after 72 hrs by MTT assay; assay type: functional, cell-based; in short: as §4
[10] = Solubility of the compound in 100 gram of water; assay type: physicochemical; details: buffer
In short: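 Water solubility was measured at 37 °C as the mass of compound dissolving in 100 g of H2O.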

[11] = Chemical stability of the compound in phosphate buffered saline at pH 7.2 to 7.4 after 30 mins; assay type: physicochemical; details: buffer, pH 7.2, 0.5 h
In short: (§5)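 The compound was incubated for 30 min in PBS (pH 7.2-7.4) or in human or mouse serum, and the amount remaining was analyzed by HPLC.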

Serum [12] = test: Metabolic stability of the compound in human serum after 30 mins; assay type: ADME, cell-free; details: 0.5 h; in short: as §5
Serum [13] = test: Metabolic stability of the compound in mouse serum after 30 mins; assay type: ADME, cell-free; details: 0.5 h; in short: as §5
CT26 [14] = test: Cytotoxicity against mouse CT26 cells assessed as cell viability at 20 uM after 24 hrs by […]; assay type: functional; details: CT26, 24 h, read-out: Activity
In short: (§6)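 CT26 cells were seeded at 2 × 10^3 per well and, after adherence, exposed to 2, 5, 10 or 20 μM for up to 120 h. Viability was read with a Cell Titer 96 Aqueous One Solution proliferation kit rather than MTT.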

CT26 [15] = test: Cytotoxicity against mouse CT26 cells assessed as cell viability at 20 uM after 48 hrs […]; assay type: functional; details: CT26, 48 h, read-out: Activity; in short: as §6
CT26 [16] = test: Cytotoxicity against mouse CT26 cells assessed as complete cell death at 20 uM after 72 hrs by […]; assay type: functional, cell-based; in short: as §6
CT26 [17] = test: Cytotoxicity against mouse CT26 cells at 5 to 10 uM after 24 hrs by […]; assay type: functional, cell-based; in short: as §6
CT26 [18] = test: Cytotoxicity against mouse CT26 cells assessed as cell viability at 2 uM after 120 hrs by […]; assay type: functional; details: CT26, 120 h, read-out: Activity; in short: as §6
CT26 [19] = test: Cytotoxicity against mouse CT26 cells at 2 to 20 uM by […]; assay type: functional, cell-based; details: TDE = time-dependent effect; in short: as §6
CT26 [20] = test: Induction of apoptosis in mouse CT26 cells at 5 to 10 uM by TUNEL assay; assay type: functional, cell-based; details: TDE = time-dependent effect
In short: (§7)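 After treatment at various concentrations and times, CT26 cells were PBS-washed and fixed in 4% paraformaldehyde for 1 h at room temperature. They were permeabilized for 2 min on ice, then incubated with TUNEL reaction mixture for 1 h at 37 °C in the dark and counterstained with DAPI. TUNEL-positive cells were counted by fluorescence microscopy in five random fields and averaged; DMSO served as control.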

CT26 [21] = test: Induction of apoptosis in mouse CT26 cells after 24 to 72 hrs by TUNEL assay; assay type: functional, cell-based; in short: as §7
CT26 [22] = test: Induction of apoptosis in mouse CT26 cells assessed as reduction of Bcl-2 protein level at 5 to 10 uM after 24 hrs by immunoblotting; assay type: functional, cell-based; in short: as §1
MCF-7 (Homo sapiens) = test: Cytotoxicity against human MCF-7 cells after 72 hrs by MTT assay; details: MCF-7, 72 h
Mus musculus [23] = test: Toxicity in BALB/c mouse assessed as mortality at 120 umol/kg, po administered daily once for 12 days measured on day 8; assay type: organism-based; details: in vivo, 288 h; in short: as §3
Mus musculus [24] = test: Toxicity in BALB/c mouse assessed as mortality at 120 umol/kg, po administered daily once for 12 days; assay type: organism-based; details: in vivo, 288 h; in short: as §3

Row | Compound | Activity (Mus musculus [8]) | IC50 (A549) [µM] | IC50 (MDA-MB-435; Homo sapiens, MDA-MB-435, 72 h) [µM] | IC50 (MCF7; Homo sapiens, MCF7, 72 h) [µM] | IC50 (HCT-116; Homo sapiens, HCT-116, 72 h) [µM] | IC50 (B16-F10; Mus musculus, B16-F10, 72 h) [µM] | IC50 (PC-3; Homo sapiens, PC-3, 72 h) [µM] | IC50 (4T1; Mus musculus, 4T1, 72 h) [µM] | IC50 (CT26 [9]; Mus musculus, CT26, 72 h) [µM] | solubility [10] [g] | IC50 (MCF-7 (Homo sapiens)) [µM] | also measured
1 | CC1=C(C2=C(C)C(=O)c3c(c(/C=N/[C@@H]4C(=O)N5[C@@H]4SC(C)(C)[C@@H]5C(=O)[O-])c(O)c(O)c3C(C)C)C2=O)C(=O)c2c(/C=N/[C@@H]3C(=O)N4[C@@H]3SC(C)(C)[C@@H]4C(=O)[O-])c(O)c(O)c(C(C)C)c2C1=O.[Na+].[Na+] | Non-toxic | 8.77 | > 40 | 29.1 | 17.4 | 11.1 | 29.5 | 28.2 | 6.59 | 9.25 |  | Activity (CT26 [1]): Active; Activity (CT26 [2]): inactive; Activity (CT26 [3]): inactive; Activity (CT26 [4]): Active; Activity (CT26 [5]): Active; Activity (CT26 [6]): Active; Activity (Mus musculus [7]): Non-toxic; IC50 (SW-620; Homo sapiens, SW-620, 72 h): 6.56 µM; Stability [11]: Stable; Stability (Serum [12]): Stable; Stability (Serum [13]): Stable; viability at 20 µM (CT26 [14]): 80%; viability at 20 µM (CT26 [15]): 60%; Activity (CT26 [16]): Active; Activity (CT26 [17]): Active; viability at 2 µM (CT26 [18]): > 90%; Activity (CT26 [19]): tde; Activity (CT26 [20]): tde; Activity (CT26 [21]): Dose-dependent effect; Activity (CT26 [22]): Active
2 | COC(=O)C(/N=C/c1c(O)c(O)c(C(C)C)c2cc(C)c(-c3c(C)cc4c(C(C)C)c(O)c(O)c(/C=N/C(C(=O)OC)c5c[nH]c6ccccc56)c4c3O)c(O)c12)c1c[nH]c2ccccc12 (stereo not drawn) |  | > 40 | > 40 | > 40 | > 40 | > 40 | > 40 | > 40 | > 40 |  | > 40 | 
3 | Cc1cc2c(C(C)C)c(O)c(O)c(/C=N/[C@@H](Cc3ccccc3)C(=O)O)c2c(O)c1-c1c(C)cc2c(C(C)C)c(O)c(O)c(/C=N/[C@@H](Cc3ccccc3)C(=O)O)c2c1O |  | 5.38 | > 40 | > 40 | > 40 | 22.4 | 28.4 | > 40 | 7.36 |  | > 40 | 
4 | Cc1cc2c(C(C)C)c(O)c(O)c(C=O)c2c(O)c1-c1c(C)cc2c(C(C)C)c(O)c(O)c(C=O)c2c1O [GOSSYPOL] | Toxic |  |  | 12.6 |  |  |  | 18.8 |  | < 0.001 | 12.6 | Activity (Mus musculus [23]): Toxic; Activity (Mus musculus [24]): Non-toxic; IC50 (MDA-MB-435; mda-mb-435): 11.8 µM and 33.2 µM; IC50 (MCF7; mcf7): 21.6 µM; IC50 (SW-620; sw-620): 17.2 µM; IC50 (HCT-116; hct-116): 3.33 µM and 22 µM; IC50 (B16-F10; b16-f10): 5.54 µM and 18 µM; IC50 (PC-3; pc-3): 9.14 µM and 22.4 µM; IC50 (4T1; 4t1): 21.5 µM; IC50 (CT26 [9]; ct26): 2.21 µM and 13.6 µM
